Published values from different studies.
Compare with care: the assays were run in different laboratories. In brackets after ≈: the same amount, converted by molar mass.
Organism: Mycobacterium tuberculosis

CCCCCCC#Cc1cncc(-c2nnc(SCc3ccc(Cl)c(F)c3)n2C)c1 has an IC90 of 13 µM (microbial growth; ERDMAN).
The MIC50 of Cc1ccc(NC(=O)c2cccc(C(F)(F)F)c2)cc1Nc1nccn1-c1cc(NN2CCN(C)CC2)ncn1 is reported as 9.67 µM (≈ 5.33 µg/mL) (microbial growth; H37RV).
For CCc1nc2ccc(Cl)cn2c1C(=O)NCc1ccc(N2CCC(c3ccc(OC(F)(F)F)cc3)CC2)cc1, the MIC90 was 0.02 µM (≈ 0.0111 µg/mL) (microbial growth; H37RV).
The MIC50 of Cc1cn(-c2cc(C(=O)Nc3ccc(C)c(Nc4nccn4-c4cc(NC5CC5)ncn4)c3)cc(C(F)(F)F)c2)cn1 is reported as 0.65 µM (≈ 0.373 µg/mL) (microbial growth; H37RV).
CO[C@H]1/C=C/O[C@@]2(C)Oc3c(C)c(O)c4c(O)c(c(/C=N/N5CCN(C)CC5)c(O)c4c3C2=O)NC(=O)/C(C)=C\C=C\[C@H](C)[C@H](O)[C@@H](C)[C@@H](O)[C@@H](C)[C@H](OC(C)=O)[C@@H]1C has an inhibition of 97% (microbial growth; H37RV; 12.5 µg/mL).
For CCOC(=O)c1c(NC(=O)c2c(F)c(F)c(F)c(F)c2F)sc2c1CCN(CC)C2, the MIC50 was 0.12 µM (≈ 0.0538 µg/mL) (microbial growth; H37RV).
For [H]/N=C(/N)N[C@H]1[C@H](O)[C@@H](O)[C@H](O[C@@H]2O[C@@H](C)[C@](O)(C=O)[C@H]2O[C@@H]2O[C@@H](CO)[C@H](O)[C@@H](O)[C@@H]2NC)[C@@H](N/C(N)=N\[H])[C@@H]1O, the IC90 was 0.28 µM (microbial growth; H37RV).
O=C(O)c1nccnc1NC(=O)c1cccc2ccccc12 has an MIC50 of 1000 µM (≈ 293 µg/mL) (microbial growth; ATCC27294 H37RV).
With CNc1cc(-n2nc(C(=O)NCCN3C(C)CCCC3C)cc2Nc2cc(NC(=O)c3cncc(C(C)(C)C)c3)ccc2C)ncn1 (stereo not drawn) the MIC50 was 0.11 µM (≈ 0.0703 µg/mL) (microbial growth; H37RV).
O=[N+]([O-])c1cc2cc3ccc4oc([N+](=O)[O-])cc4c3cc2o1 gave an MBC of 0.5 µg/mL (microbial killing, resazurin; H37RV).
With CC[C@@H](CO)NCCN[C@@H](CC)CO the IC90 was 4.61 µM (microbial growth; H37RV).
With COC(=O)c1cc(-c2cccc(NC(=S)Nc3ccccc3Cl)c2)on1 the MIC was 2 µg/mL (≈ 5.16 µM) (microbial growth; ATCC27294 H37RV; 7 days).
CC(N)(CO)C(=O)Nc1ccc(C(=O)Nc2ccnc(=O)[nH]2)cc1 (stereo not drawn) has an IC50 of greater than 100 µM (microbial growth; H37RA).
CCc1nc2ccc(Cl)cn2c1C(=O)NCc1ccc(N2CCC(c3ccc(OC(F)(F)F)cc3)CC2)cc1 gave an IC50 of 0.0031 µM (microbial growth; ERDMAN).
With COC(=O)c1cc(-c2cccc(NC(=S)Nc3ccc(F)cc3F)c2)on1 the MIC was 2 µg/mL (≈ 5.14 µM) (microbial growth; ATCC27294 H37RV; 7 days).
For CO[C@H]1/C=C/O[C@@]2(C)Oc3c(C)c(O)c4c(O)c(c(/C=N/N5CCN(C)CC5)c(O)c4c3C2=O)NC(=O)/C(C)=C\C=C\[C@H](C)[C@H](O)[C@@H](C)[C@@H](O)[C@@H](C)[C@H](OC(C)=O)[C@@H]1C, the IC50 was 0.004 µM (microbial growth; H37RV).
For CCCCCCC#Cc1cncc(-c2nnc(SCc3cc([N+](=O)[O-])cc([N+](=O)[O-])c3)n2C)c1, the IC90 was 0.44 µM (microbial growth; ERDMAN).
O=[N+]([O-])c1ccc(/C=N/Nc2nc(Nc3ccccc3)nc(N3CCOCC3)n2)o1 has an MBC of 1.6 µM (microbial killing).
For O=[N+]([O-])c1cn(Cc2cccc(Cn3cnc([N+](=O)[O-])c3)n2)cn1, the MBC was greater than 200 µM (microbial killing; H37RV; 21 days).
For CCCCCCC#Cc1cncc(-c2nnc(SCc3ccc([N+](=O)[O-])cc3)n2C)c1, the IC90 was greater than 50 µM (microbial growth; ERDMAN).
COC(=O)c1cc(-c2ccc(OC)c(NC(=O)Nc3ccc(Cl)c(Cl)c3)c2)on1 gave an MIC of 8 µg/mL (≈ 18.3 µM) (microbial growth; ATCC27294 H37RV; 7 days).
With CCCCCCC#Cc1cncc(-c2nnc(SCc3ccc(C#N)cc3)n2C)c1 the IC50 was 2.3 µM (microbial growth).
For COC(=O)c1cc(-c2cccc(NC(=S)Nc3ccc(F)c(Cl)c3)c2)on1, the MIC was 4 µg/mL (≈ 9.86 µM) (microbial growth; ATCC27294 H37RV; 7 days).
With CCCCCCC#Cc1cncc(-c2nnc(SCc3ccc([N+](=O)[O-])o3)n2C2CC2)c1 the IC50 was 0.048 µM (microbial growth; ERDMAN).
NNC(=O)c1ccncc1 has an MIC of greater than 13.7 µg/mL (microbial growth; H37RV).
COC(=O)c1cc(-c2cccc(NC(=O)Nc3ccc(C(F)(F)F)cc3)c2)on1 gave an MIC of 0.5 µg/mL (≈ 1.23 µM) (microbial growth; ATCC27294 H37RV; 7 days).
For NNC(=O)c1ccncc1, the IC90 was greater than 1 µM (microbial growth; ERDMAN).
COC(=O)c1cc(-c2cccc(NC(=O)NCc3ccccc3)c2)on1 has an MIC of 4 µg/mL (≈ 11.4 µM) (microbial growth; ATCC27294 H37RV; 7 days).
CCCCCCC#Cc1cncc(-c2nnc(Sc3ccc([N+](=O)[O-])cc3[N+](=O)[O-])n2C)c1 has an IC50 of 1.1 µM (microbial growth; ERDMAN).
COC(=O)c1cc(-c2cccc(NC(=O)Nc3c(C)cccc3C)c2)on1 has an MIC of 64 µg/mL (≈ 175 µM) (microbial growth; ATCC27294 H37RV; 7 days).
For Cc1ccc(NC(=O)c2cc(N3CCNCC3)cc(C(F)(F)F)c2)cc1Nc1nccn1-c1cc(NC2CC2)ncn1, the MIC50 was 0.63 µM (≈ 0.364 µg/mL) (microbial growth; H37RV).
The MIC of COC(=O)c1cc(-c2cccc(NC(=O)Nc3ccc(OC)cc3)c2)on1 is reported as 8 µg/mL (≈ 21.8 µM) (microbial growth; ATCC27294 H37RV; 7 days).
c1cc(Cn2cnc3ccccc32)nc(Cn2cnc3ccccc32)c1 gave an MBC of greater than 50 µM (microbial killing; H37RV; 21 days).
